From ChEMBL document CHEMBL2203013, “Strategy for Imidazotetrazine Prodrugs with Anticancer Activity Independent of MGMT and MMR” (ACS Med Chem Lett, 2012)
The source made the active and inactive calls. The calls are words filed in the database; no cut-off is given here.

Assays:
A2780 [1] = assay: Ratio of IC50 for human A2780 cells to IC50 for MMR-deficient human A2780/CP70 cells in presence of 10 uM MGMT inactivator Patrin2; type: functional
[2] = Prodrug conversion in citrate-phosphate buffer at pH 8 assessed as pseudo-first-order rate constant; type: physicochemical
Procedure, shortened: (§1)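 Hydrolysis in citrate-phosphate buffers at 37 °C, followed by UV absorbance at 330 nm (loss of imidazotetrazine). k′ is a pseudo-first-order rate constant (×10–5 s–1), mean ± SD of three independent determinations; t1/2 given in hours.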

[3] = Prodrug conversion in citrate-phosphate buffer at pH 7.4 assessed as pseudo-first-order rate constant; type: physicochemical; procedure, shortened: as §1
[4] = Prodrug conversion in citrate-phosphate buffer at pH 4 assessed as pseudo-first-order rate constant; type: physicochemical; procedure, shortened: as §1
U-251 = assay: Cytotoxicity against human U251 cells after 5 days by MTT assay; type: functional, cell-based; details: for IC50: U-251, 120 h
[5] = Prodrug conversion in citrate-phosphate buffer at pH 8 assessed as half life of compound; type: physicochemical; procedure, shortened: as §1
[6] = Prodrug conversion in citrate-phosphate buffer at pH 7.4 assessed as half life of compound; type: physicochemical; procedure, shortened: as §1
A549 = assay: Cytotoxicity against human A549 cells after 5 days by MTT assay; type: functional, cell-based; details: for IC50: A549, 120 h
[7] = Prodrug conversion in citrate-phosphate buffer at pH 4 assessed as half life of compound; type: physicochemical; procedure, shortened: as §1
HCT-116 = assay: Cytotoxicity against human HCT116 cells after 5 days by MTT assay; type: functional, cell-based; details: for IC50: HCT-116, 120 h
PANC-1 = assay: Cytotoxicity against human PANC1 cells after 5 days by MTT assay; type: functional, cell-based; details: for IC50: PANC-1, 120 h
HT-29 = assay: Cytotoxicity against human HT-29 cells after 5 days by MTT assay; type: functional, cell-based; details: for IC50: HT-29, 120 h
DLD-1 = assay: Cytotoxicity against human DLD1 cells after 5 days by MTT assay; type: functional, cell-based; details: for IC50: DLD-1, 120 h
A2780/CP70 [8] = assay: Cytotoxicity against MMR-deficient human A2780/CP70 cells after 5 days by MTT assay; type: functional, cell-based
[9] = (§2) Cytotoxicity against MMR-deficient human A2780/CP70 cells after 5 days by MTT assay in presence of 10 uM MGMT inactivator Patrin2; type: functional, cell-based; details: A2780/CP70, 120 h
A2780 [10] = assay: Cytotoxicity against human A2780 cells after 5 days by MTT assay in presence of 10 uM MGMT inactivator Patrin2; type: functional, cell-based
A2780 [11] = assay: Cytotoxicity against human A2780 cells after 5 days by MTT assay; type: functional, cell-based
A2780/CP70 [12] = assay: as §2; type: functional, cell-based
Nucleic Acid [13] = assay: Binding affinity to Escherichia coli pBR322 DNA assessed as guanine-N7 alkylation on GC-rich region after 2 hrs by piperidine cleavage assay; type: nucleic-acid assay
Nucleic Acid [14] = assay: Induction of Escherichia coli pBR322 DNA alkylation assessed as formation of covalent DNA adducts after 2 hrs by Taq polymerase DNA stop assay; type: nucleic-acid assay

Drug metabolism [2] [×10⁻⁵ /s] | Drug metabolism [3] [×10⁻⁵ /s] | Drug metabolism [4] [×10⁻⁵ /s] | t1/2 [5] [h] | t1/2 [6] [h] | t1/2 [7] [h] | Activity (Nucleic Acid [13]) | Activity (Nucleic Acid [14]) | Structure (SMILES) | Ratio IC50 (A2780 [1]) | IC50 (U-251) [µM] | IC50 (A549) [µM] | IC50 (HCT-116) [µM] | IC50 (PANC-1) [µM] | IC50 (HT-29) [µM] | IC50 (DLD-1) [µM] | Activity (A2780/CP70 [8]) | Activity (A2780 [11]) | Activity (U-251) | Activity (A2780/CP70 [12]) | Activity (A2780 [10]) | also measured
46.2 | 14 | 0.1 | 0.42 | 1.38 | 253 | – | – | Cn1nnc2c(C(N)=O)ncn2c1=O [TEMOZOLOMIDE] | >27 | > 250 | > 250 | > 250 | > 250 | > 250 | > 250 | Active | Active | – | – | – | IC50 [9]: > 250 µM; IC50 (A2780 [10]; A2780, 120 h): > 250 µM
49.5 | 15.2 | 0.5 | 0.39 | 1.27 | 41.5 | Active | Active | Cc1ccc(N(C)CCn2nnc3c(C(N)=O)ncn3c2=O)cc1 | 2.8 | – | – | – | – | – | – | Active | Active | Active | Active | Active | Activity (A549): Active; Activity (HCT-116): Active; Activity (PANC-1): Active; Activity (HT-29): Active; Activity (DLD-1): Active
45.1 | 14.4 | 0.4 | 0.43 | 1.33 | 48.5 | Active | Active | Cc1ccc(N(CCn2nnc3c(C(N)=O)ncn3c2=O)CCn2nnc3c(C(N)=O)ncn3c2=O)cc1 | 5.8 | – | – | – | – | – | – | Active | Active | Active | Active | Active | Activity (A549): Active; Activity (HCT-116): Active; Activity (PANC-1): Active; Activity (HT-29): Active; Activity (DLD-1): Active
– | – | – | – | – | – | – | – | NC(=O)c1ncn2c(=O)n(CCCl)nnc12 | – | – | – | – | – | – | – | Active | Active | – | Active | Active | –

Structure (SMILES) | Drug metabolism [2] [×10⁻⁵ /s] | Drug metabolism [3] [×10⁻⁵ /s] | Drug metabolism [4] [×10⁻⁵ /s] | t1/2 [5] [h] | t1/2 [6] [h] | t1/2 [7] [h] | Activity (Nucleic Acid [13]) | Activity (Nucleic Acid [14]) | Ratio IC50 (A2780 [1]) | IC50 (U-251) [µM] | IC50 (A549) [µM] | IC50 (HCT-116) [µM] | IC50 (PANC-1) [µM] | IC50 (HT-29) [µM] | IC50 (DLD-1) [µM] | Activity (A2780/CP70 [8]) | Activity (A2780 [11]) | Activity (U-251) | Activity (A2780/CP70 [12]) | Activity (A2780 [10]) | also measured
N[C@@H](Cc1ccc(N(CCCl)CCCl)cc1)C(=O)O [MELPHALAN] | – | – | – | – | – | – | Active | Active | – | 3 | 3 | 3 | 3 | 3 | 3 | Active | Active | – | Active | Active | –
